Source: ChEMBL document CHEMBL3751721, “Development of acridine derivatives as selective Mycobacterium tuberculosis DNA gyrase inhibitors” (Bioorg Med Chem, 2016)
Converted amounts (≈) assume the structure as drawn. The source made the active and inactive calls. The calls are words filed in the database; no cut-off is given here.

What was measured:
[1] = target: DNA gyrase (Pseudomonas aeruginosa) (UniProt P48372+Q9I7C2); experiment: Inhibition of Pseudomonas aeruginosa DNA gyrase assessed as inhibition of DNA supercoiling; format: protein-complex assay
[2] = target: DNA gyrase (Staphylococcus aureus) (UniProt P0A0K8+P20831); experiment: Inhibition of Staphylococcus aureus DNA gyrase assessed as inhibition of DNA supercoiling; format: protein-complex assay
[3] = target: DNA gyrase subunit B (Mycobacterium smegmatis) (UniProt P0C559); experiment: Inhibition of Mycobacterium smegmatis GyrB by ATPase assay; settings: Mycolicibacterium smegmatis
[4] = Cytotoxicity against mouse RAW264.7 cells assessed as inhibition of cell growth at 50 uM after 72 hrs by MTT assay; format: cell-based
How it was run: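 RAW 264.7 mouse macrophages exposed to compound at 50 µM for 72 h. Viability read by MTT conversion to formazan, reported as percent inhibition.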

[5] = tested on: Mycobacterium tuberculosis; experiment: Inhibition of Mycobacterium tuberculosis DNA topoisomerase 1 assessed as DNA relaxation at 50 uM
[6] = target: DNA gyrase subunit A/DNA gyrase subunit B (Mycobacterium tuberculosis (strain ATCC 25618 / H37Rv), UniProt P9WG45+P9WG47); experiment: Inhibition of Mycobacterium tuberculosis DNA gyrase assessed as inhibition of DNA supercoiling after 30 mins by electrophoresis
Escherichia coli = experiment: Inhibition of Escherichia coli DNA gyrase assessed as inhibition of DNA supercoiling
[7] = tested on: Mycobacterium tuberculosis; experiment: Antimicrobial activity against Mycobacterium tuberculosis H37Rv ATCC 27294 after 28 days by alamar blue assay; format: functional; settings: H37Rv ATCC 27294, 672 h

Chain of DNA gyrase (Staphylococcus aureus) (P0A0K8 2-644 limits assumed): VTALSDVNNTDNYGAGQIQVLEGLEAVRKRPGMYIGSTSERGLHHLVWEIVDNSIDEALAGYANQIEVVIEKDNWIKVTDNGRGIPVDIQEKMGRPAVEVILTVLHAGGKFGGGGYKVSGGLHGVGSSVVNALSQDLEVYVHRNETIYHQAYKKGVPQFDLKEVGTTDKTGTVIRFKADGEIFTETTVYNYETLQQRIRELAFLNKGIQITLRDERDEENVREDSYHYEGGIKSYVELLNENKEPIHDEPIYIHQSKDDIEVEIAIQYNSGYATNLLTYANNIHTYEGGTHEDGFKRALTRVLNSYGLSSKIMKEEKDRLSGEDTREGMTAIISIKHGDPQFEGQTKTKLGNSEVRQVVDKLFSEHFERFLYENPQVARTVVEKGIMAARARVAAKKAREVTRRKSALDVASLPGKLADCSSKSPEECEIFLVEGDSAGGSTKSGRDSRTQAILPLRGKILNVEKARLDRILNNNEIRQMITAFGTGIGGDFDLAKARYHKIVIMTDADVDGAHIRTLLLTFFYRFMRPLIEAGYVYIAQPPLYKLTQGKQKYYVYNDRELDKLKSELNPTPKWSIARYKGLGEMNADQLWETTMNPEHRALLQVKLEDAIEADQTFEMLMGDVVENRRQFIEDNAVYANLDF
Chain of DNA gyrase (Staphylococcus aureus) (P20831 whole entry partner): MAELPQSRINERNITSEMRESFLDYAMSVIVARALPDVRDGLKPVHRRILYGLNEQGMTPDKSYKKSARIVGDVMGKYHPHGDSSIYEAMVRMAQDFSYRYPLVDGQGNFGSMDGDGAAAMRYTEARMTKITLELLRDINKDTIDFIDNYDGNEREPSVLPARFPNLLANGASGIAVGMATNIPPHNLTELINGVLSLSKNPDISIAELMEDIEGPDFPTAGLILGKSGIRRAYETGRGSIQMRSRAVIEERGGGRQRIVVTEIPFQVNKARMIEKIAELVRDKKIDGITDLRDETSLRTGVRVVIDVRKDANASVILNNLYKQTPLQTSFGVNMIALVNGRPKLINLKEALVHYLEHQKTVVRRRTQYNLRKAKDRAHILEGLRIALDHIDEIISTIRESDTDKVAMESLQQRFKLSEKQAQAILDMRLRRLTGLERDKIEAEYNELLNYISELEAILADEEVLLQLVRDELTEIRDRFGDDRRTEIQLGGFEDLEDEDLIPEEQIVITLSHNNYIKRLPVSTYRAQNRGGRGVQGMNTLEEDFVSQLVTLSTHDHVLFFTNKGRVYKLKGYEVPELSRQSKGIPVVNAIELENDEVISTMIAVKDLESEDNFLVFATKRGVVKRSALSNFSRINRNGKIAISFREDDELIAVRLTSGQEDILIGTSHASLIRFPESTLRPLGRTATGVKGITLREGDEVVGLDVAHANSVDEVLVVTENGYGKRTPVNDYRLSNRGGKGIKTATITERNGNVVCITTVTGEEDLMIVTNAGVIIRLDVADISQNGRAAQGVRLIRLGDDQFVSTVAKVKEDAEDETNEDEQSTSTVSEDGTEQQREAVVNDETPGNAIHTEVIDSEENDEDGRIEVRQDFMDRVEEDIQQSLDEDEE
Chain of DNA gyrase subunit A/DNA gyrase subunit B (P9WG45 whole entry): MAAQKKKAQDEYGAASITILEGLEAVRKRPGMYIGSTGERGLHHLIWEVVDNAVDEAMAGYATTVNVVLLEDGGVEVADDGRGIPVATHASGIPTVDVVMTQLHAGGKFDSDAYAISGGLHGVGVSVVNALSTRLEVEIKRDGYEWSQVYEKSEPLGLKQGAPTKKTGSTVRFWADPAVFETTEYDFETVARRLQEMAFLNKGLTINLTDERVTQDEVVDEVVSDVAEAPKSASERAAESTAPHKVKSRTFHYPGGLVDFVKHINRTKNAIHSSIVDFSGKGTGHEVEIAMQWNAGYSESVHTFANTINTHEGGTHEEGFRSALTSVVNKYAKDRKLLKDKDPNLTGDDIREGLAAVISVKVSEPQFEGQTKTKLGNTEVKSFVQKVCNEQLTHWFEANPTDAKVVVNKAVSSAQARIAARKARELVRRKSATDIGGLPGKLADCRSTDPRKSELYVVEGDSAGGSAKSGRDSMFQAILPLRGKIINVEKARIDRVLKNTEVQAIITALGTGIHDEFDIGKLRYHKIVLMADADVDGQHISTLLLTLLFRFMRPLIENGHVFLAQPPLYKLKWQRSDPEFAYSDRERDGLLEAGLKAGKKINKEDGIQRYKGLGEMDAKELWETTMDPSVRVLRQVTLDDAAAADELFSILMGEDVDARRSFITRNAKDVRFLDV
Chain of DNA gyrase subunit A/DNA gyrase subunit B (P9WG47 whole entry): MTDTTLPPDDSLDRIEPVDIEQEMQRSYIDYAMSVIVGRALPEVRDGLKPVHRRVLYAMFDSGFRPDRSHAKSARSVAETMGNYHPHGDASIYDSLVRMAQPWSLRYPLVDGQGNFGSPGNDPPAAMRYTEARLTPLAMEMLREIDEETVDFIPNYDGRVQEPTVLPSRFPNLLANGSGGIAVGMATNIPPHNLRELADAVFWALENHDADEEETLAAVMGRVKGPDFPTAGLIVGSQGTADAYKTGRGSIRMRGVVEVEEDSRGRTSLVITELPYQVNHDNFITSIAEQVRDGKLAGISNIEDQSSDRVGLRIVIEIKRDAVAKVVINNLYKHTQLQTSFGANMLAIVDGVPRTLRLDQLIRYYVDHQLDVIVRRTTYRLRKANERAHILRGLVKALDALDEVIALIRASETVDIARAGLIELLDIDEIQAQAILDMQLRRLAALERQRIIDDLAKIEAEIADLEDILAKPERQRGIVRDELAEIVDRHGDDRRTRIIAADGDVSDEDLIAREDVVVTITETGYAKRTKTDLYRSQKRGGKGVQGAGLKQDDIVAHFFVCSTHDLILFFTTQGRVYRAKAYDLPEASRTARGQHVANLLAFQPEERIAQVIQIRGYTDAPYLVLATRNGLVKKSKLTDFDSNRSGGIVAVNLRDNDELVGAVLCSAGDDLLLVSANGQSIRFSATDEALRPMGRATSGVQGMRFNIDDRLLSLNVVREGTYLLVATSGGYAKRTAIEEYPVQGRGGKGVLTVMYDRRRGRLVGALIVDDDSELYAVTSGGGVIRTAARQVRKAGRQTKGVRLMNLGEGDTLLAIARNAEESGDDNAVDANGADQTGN
Chain of DNA gyrase subunit B (Mycobacterium smegmatis) (P0C559 2-675 limits assumed): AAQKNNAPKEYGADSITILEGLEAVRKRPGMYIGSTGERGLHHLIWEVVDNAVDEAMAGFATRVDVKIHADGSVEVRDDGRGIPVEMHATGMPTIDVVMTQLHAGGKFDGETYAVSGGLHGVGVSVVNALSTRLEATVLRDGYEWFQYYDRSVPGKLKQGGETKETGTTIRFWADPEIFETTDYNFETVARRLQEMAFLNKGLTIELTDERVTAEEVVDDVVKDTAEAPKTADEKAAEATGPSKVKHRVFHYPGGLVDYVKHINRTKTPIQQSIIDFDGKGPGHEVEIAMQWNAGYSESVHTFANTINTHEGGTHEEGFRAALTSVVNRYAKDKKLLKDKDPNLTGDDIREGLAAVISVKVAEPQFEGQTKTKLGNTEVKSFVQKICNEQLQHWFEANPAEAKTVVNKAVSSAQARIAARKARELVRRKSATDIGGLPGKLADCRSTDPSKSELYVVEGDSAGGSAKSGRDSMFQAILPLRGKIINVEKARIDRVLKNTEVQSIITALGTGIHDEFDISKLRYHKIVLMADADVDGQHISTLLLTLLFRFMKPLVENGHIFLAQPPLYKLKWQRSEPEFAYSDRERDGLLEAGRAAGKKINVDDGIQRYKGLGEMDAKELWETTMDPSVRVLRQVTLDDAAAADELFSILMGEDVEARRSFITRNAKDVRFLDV

| Compound | inhibition [1] | inhibition [2] | inhibition [3] | inhibition at 72 h, 50 µM [4] | inhibition [5] | IC50 [6] | inhibition (Escherichia coli) | MIC [7] |
| --- | --- | --- | --- | --- | --- | --- | --- | --- |
| Cc1ccc2nc3ccccc3c(Nc3ccc(NS(=O)(=O)c4ccc([N+](=O)[O-])cc4)cc3)c2c1 | inactive | inactive | inactive | 27% | inactive | 8.34 µM | inactive | 12.9 µM (≈ 6.25 µg/mL) |
| O=S(=O)(Nc1ccc(Nc2c3ccccc3nc3ccc(Cl)cc23)cc1)c1ccccc1 | inactive | inactive | inactive | 14.5% | inactive | 9.2 µM | inactive | 27.2 µM (≈ 12.5 µg/mL) |
| O=[N+]([O-])c1ccc(NC(=S)Nc2ccc(Nc3c4ccccc4nc4ccccc34)cc2)cc1 | inactive | inactive | inactive | 20.8% | inactive | 13.1 µM | inactive | 13.4 µM (≈ 6.25 µg/mL) |
| Cc1ccc2nc3ccccc3c(Nc3ccc(NC(=O)Nc4ccc(Cl)cc4)cc3)c2c1 | inactive | inactive | inactive | 25.9% | inactive | 11.4 µM | inactive | 27.6 µM (≈ 12.5 µg/mL) |
| Cc1ccc2nc3ccccc3c(Nc3ccc(NS(=O)(=O)c4ccccc4)cc3)c2c1 | inactive | inactive | inactive | 39.6% | inactive | 5.86 µM | inactive | 28.4 µM (≈ 12.5 µg/mL) |
| O=C(Nc1ccc(Nc2c3ccccc3nc3ccccc23)cc1)Nc1ccc([N+](=O)[O-])cc1 | inactive | inactive | inactive | 19.2% | inactive | 26.8 µM | inactive | 27.8 µM (≈ 12.5 µg/mL) |
| O=C(Nc1ccc(Nc2c3ccccc3nc3ccc(Cl)cc23)cc1)Nc1ccc([N+](=O)[O-])cc1 | inactive | inactive | inactive | 45.9% | inactive | 7.3 µM | inactive | 6.46 µM (≈ 3.13 µg/mL) |
| O=[N+]([O-])c1ccc(S(=O)(=O)Nc2ccc(Nc3c4ccccc4nc4ccc(Cl)cc34)cc2)cc1 | inactive | inactive | inactive | 30.4% | inactive | 8.1 µM | inactive | 24.8 µM (≈ 12.5 µg/mL) |
| Cc1ccc(NC(=O)Nc2ccc(Nc3c4ccccc4nc4ccc(Cl)cc34)cc2)cc1 | inactive | inactive | inactive | 29.2% | inactive | 12.5 µM | inactive | 13.8 µM (≈ 6.25 µg/mL) |
| Cc1ccc2nc3ccccc3c(Nc3ccc(NC(=O)Nc4ccccc4)cc3)c2c1 | inactive | inactive | inactive | 24.8% | inactive | 22.1 µM | inactive | 29.9 µM (≈ 12.5 µg/mL) |
| O=C(Nc1ccc(Cl)cc1)Nc1ccc(Nc2c3ccccc3nc3ccc(Cl)cc23)cc1 | inactive | inactive | inactive | 17.1% | inactive | 11.8 µM | inactive | 13.2 µM (≈ 6.25 µg/mL) |
| Cc1ccc(NC(=S)Nc2ccc(Nc3c4ccccc4nc4ccc(Cl)cc34)cc2)cc1 | inactive | inactive | inactive | 25.5% | inactive | 33.9 µM | inactive | > 53.3 µM |
| O=C(Nc1ccccc1)Nc1ccc(Nc2c3ccccc3nc3ccccc23)cc1 | inactive | inactive | inactive | 30.4% | inactive | 32.6 µM | inactive | > 61.8 µM |
| O=S(=O)(Nc1ccc(Nc2c3ccccc3nc3ccccc23)cc1)c1ccccc1 | inactive | inactive | inactive | 42.1% | inactive | 15.1 µM | inactive | 14.7 µM (≈ 6.25 µg/mL) |
| Cc1ccc2nc3ccccc3c(Nc3ccc(NC(=O)Nc4ccc([N+](=O)[O-])cc4)cc3)c2c1 | inactive | inactive | inactive | 33.9% | inactive | 7.4 µM | inactive | 13.5 µM (≈ 6.25 µg/mL) |
| Cc1ccc(S(=O)(=O)Nc2ccc(Nc3c4ccccc4nc4ccccc34)cc2)cc1 | inactive | inactive | inactive | 28.4% | inactive | 9.3 µM | inactive | 28.4 µM (≈ 12.5 µg/mL) |
| O=[N+]([O-])c1ccc(NC(=S)Nc2ccc(Nc3c4ccccc4nc4ccc(Cl)cc34)cc2)cc1 | inactive | inactive | inactive | 30.4% | inactive | 28.8 µM | inactive | > 50 µM |
| S=C(Nc1ccccc1)Nc1ccc(Nc2c3ccccc3nc3ccccc23)cc1 | inactive | inactive | inactive | 29.2% | inactive | 8.2 µM | inactive | 14.9 µM (≈ 6.25 µg/mL) |
| O=[N+]([O-])c1ccc(S(=O)(=O)Nc2ccc(Nc3c4ccccc4nc4ccccc34)cc2)cc1 | inactive | inactive | inactive | 34.1% | inactive | 22.4 µM | inactive | 24.6 µM (≈ 11.6 µg/mL) |
| O=S(=O)(Nc1ccc(Nc2c3ccccc3nc3ccccc23)cc1)c1ccc(Cl)cc1 | inactive | inactive | inactive | 34.2% | inactive | 23.8 µM | inactive | 27.2 µM (≈ 12.5 µg/mL) |
| Cc1ccc(NC(=O)Nc2ccc(Nc3c4ccccc4nc4ccccc34)cc2)cc1 | inactive | inactive | inactive | 18.4% | inactive | 13.1 µM | inactive | 14.9 µM (≈ 6.25 µg/mL) |
| O=S(=O)(Nc1ccc(Nc2c3ccccc3nc3ccc(Cl)cc23)cc1)c1ccc(Cl)cc1 | inactive | inactive | inactive | 14.2% | inactive | 12.4 µM | inactive | 25.1 µM (≈ 12.4 µg/mL) |
| Cc1ccc(NC(=O)Nc2ccc(Nc3c4ccccc4nc4ccc(C)cc34)cc2)cc1 | inactive | inactive | inactive | 43.1% | inactive | 29.6 µM | inactive | 57.8 µM (≈ 25 µg/mL) |
| Cc1ccc2nc3ccccc3c(Nc3ccc(NC(=S)Nc4ccc(Cl)cc4)cc3)c2c1 | inactive | inactive | inactive | 26% | inactive | 11.2 µM | inactive | 26.7 µM (≈ 12.5 µg/mL) |
| S=C(Nc1ccc(Cl)cc1)Nc1ccc(Nc2c3ccccc3nc3ccccc23)cc1 | inactive | inactive | inactive | 12.5% | inactive | 8.4 µM | inactive | 13.7 µM (≈ 6.25 µg/mL) |
| CO[C@H]1/C=C/O[C@@]2(C)Oc3c(C)c(O)c4c(O)c(c(/C=N/N5CCN(C)CC5)c(O)c4c3C2=O)NC(=O)/C(C)=C\C=C\[C@H](C)[C@H](O)[C@@H](C)[C@@H](O)[C@@H](C)[C@H](OC(C)=O)[C@@H]1C [RIFAMPIN] |  |  |  |  |  | > 50 µM |  | 0.23 µM (≈ 0.189 µg/mL) |
| Cc1ccc(S(=O)(=O)Nc2ccc(Nc3c4ccccc4nc4ccc(Cl)cc34)cc2)cc1 | inactive | inactive | inactive | 38.5% | inactive | 22.8 µM | inactive | > 52.8 µM |
| CO[C@@H]1[C@@H](OC(N)=O)[C@@H](O)[C@H](Oc2ccc3c(O)c(NC(=O)c4ccc(O)c(CC=C(C)C)c4)c(=O)oc3c2C)OC1(C)C [NOVOBIOCIN] |  |  |  |  |  |  |  | > 50 µM |
| NNC(=O)c1ccncc1 [ISONIAZID] |  |  |  |  |  | > 50 µM |  | 0.66 µM (≈ 0.0905 µg/mL) |
| COc1c(N2C[C@@H]3CCCN[C@@H]3C2)c(F)cc2c(=O)c(C(=O)O)cn(C3CC3)c12 [MOXIFLOXACIN] |  |  |  | 1.26% |  |  |  | 1.26 µM (≈ 0.506 µg/mL) |
